From publication PMC3931004 (The Biochemical journal, 2013)

Tests used:
[1] = tested on: mouse embryo fibroblasts; conditions: 5 min stimulation with IGF-1, serum starved overnight; cited from earlier work
[2] = biological target: Akt^PH (human recombinant AKT1) (Homo sapiens, UniProt P31749); assay: SPR ligand competition: Akt binding to vesicular PtdIns
[3] = biological target: T1, PBD1 of PPIP5K1 (Homo sapiens, UniProt Q6PFW1); assay: SPR ligand competition: PBD1 binding to vesicular PtdIns; conditions: for fold lower affinity for PBD1 than InsP6 and 5-InsP7: from IC50 values
T1 sequence (Q6PFW1 382-917): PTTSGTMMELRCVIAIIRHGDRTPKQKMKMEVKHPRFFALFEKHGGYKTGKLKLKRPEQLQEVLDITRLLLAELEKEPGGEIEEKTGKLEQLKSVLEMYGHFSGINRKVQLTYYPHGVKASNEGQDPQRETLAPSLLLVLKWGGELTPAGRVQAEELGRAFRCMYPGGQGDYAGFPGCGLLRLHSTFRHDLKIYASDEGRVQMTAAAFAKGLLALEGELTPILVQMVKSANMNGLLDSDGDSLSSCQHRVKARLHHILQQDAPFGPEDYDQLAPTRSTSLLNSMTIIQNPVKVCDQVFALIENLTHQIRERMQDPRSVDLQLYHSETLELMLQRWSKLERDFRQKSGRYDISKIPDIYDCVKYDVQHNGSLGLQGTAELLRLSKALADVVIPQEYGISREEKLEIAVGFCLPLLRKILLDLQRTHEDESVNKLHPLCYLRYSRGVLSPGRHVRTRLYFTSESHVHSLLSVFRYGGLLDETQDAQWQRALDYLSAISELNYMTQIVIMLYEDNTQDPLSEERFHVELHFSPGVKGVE

[4] = biological target: SIN1^PH (Homo sapiens, UniProt Q9BPZ7); assay: SPR ligand competition: SIN1^PH binding to vesicular PtdIns
[5] = tested on: NIH 3T3 cells; assay: [3H]inositol lipid and inositol phosphate levels in NIH 3T3 cells by HPLC; format: cell-based
Procedure, shortened: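 NIH 3T3 cells in DMEM with 10 % FBS and 1 mM pyruvate (37 °C, 5 % CO2), [3H]inositol-labelled, serum-starved 3 h in Hepes-buffered saline-glucose medium pH 7.4. Treatment: vehicle or PDGF for 5 min, or fresh medium with or without 0.2 M sorbitol. Reactions quenched; lipids or inositol phosphates extracted and quantified by HPLC as % of total. PDGF data: mean ± S.E.M., three experiments.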

[6] = biological target: T2, GRP1^PH (Mus musculus, UniProt O08967); assay: SPR ligand competition: GRP1^PH association with PtdIns; format: binding; conditions: Supplementary Figure S2
T2 sequence (O08967 261-387 limits assumed): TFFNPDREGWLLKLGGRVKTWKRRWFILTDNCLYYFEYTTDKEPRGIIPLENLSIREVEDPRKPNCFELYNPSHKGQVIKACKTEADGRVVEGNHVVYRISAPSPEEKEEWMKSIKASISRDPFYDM
Procedure, shortened: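 GRP1 PH domain expressed in E. coli BL21(DE3) at 37 °C in ampicillin LB, induced overnight at 25 °C with 1 mM IPTG at D600 0.6, lysed in imidazole-containing Hepes pH 8 buffer. SPR: protein injected at 5 μl/min over immobilized PtdIns(3,4,5)P3-containing lipid vesicles in 100 mM KCl, 10 mM NaH2PO4, 1 mM MgCl2, 25 mM Hepes pH 7.2. Signal corrected against control vesicles lacking the phosphoinositide.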

[7] = 30 min hyperosmotic stress, 0.2 M sorbitol

SIN1^PH, sequence (Q9BPZ7 358-522): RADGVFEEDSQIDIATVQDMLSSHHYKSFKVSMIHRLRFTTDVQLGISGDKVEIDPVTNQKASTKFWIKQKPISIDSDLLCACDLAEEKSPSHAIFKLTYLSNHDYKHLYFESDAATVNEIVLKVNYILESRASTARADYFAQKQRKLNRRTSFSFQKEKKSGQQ
Akt^PH (human recombinant AKT1), sequence (P31749 5-108 limits assumed): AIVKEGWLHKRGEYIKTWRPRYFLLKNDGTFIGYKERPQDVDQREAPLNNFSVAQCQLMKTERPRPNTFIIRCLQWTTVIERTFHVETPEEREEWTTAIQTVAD

| IC50 [2] [µM] | IC50 [3] [µM] | IC50 [4] [µM] | Molecule | further results |
| --- | --- | --- | --- | --- |
| – | – | – | IGF-1: insulin-like growth factor 1 | increase in levels of InsP6 and InsP7 [1]: 2 fold |
| 45 | 43 | > 100 | O=P(O)(O)O[C@@H]1[C@@H](OP(=O)(O)O)[C@@H](OP(=O)(O)O)[C@@H](OP(=O)(O)OP(=O)(O)O)[C@H](OP(=O)(O)O)[C@H]1OP(=O)(O)O [1-InsP7] | fold lower affinity for PBD1 than InsP6 and 5-InsP7 [3]: 6–7 fold |
| – | – | – | OC[C@@H](O)[C@@H](O)[C@H](O)[C@@H](O)CO [sorbitol] | elevation of PtdIns(3,4,5)P3 levels [5, 7]: 4.5 fold; increase in InsP8 concentration [5, 7]: 4.5 fold |
| 7 | 5 | 3.7 | O=P(O)(O)O[C@H]1[C@@H](OP(=O)(O)O)[C@H](OP(=O)(O)O)[C@@H](OP(=O)(O)OP(=O)(O)O)[C@H](OP(=O)(O)O)[C@H]1OP(=O)(O)O [5-InsP7] | inhibition of GRP1^PH association with PtdIns(3,4,5)P3, relative potency [6]: only marginally more potent than InsP6 |
| – | – | – | PDGF | increase in levels of PtdIns(3,4,5)P3 ([5]; 5 min stimulation with 50 ng/ml PDGF, 3 h serum starved): 2 fold |
| > 50 | 32 | > 100 | O=P(O)(O)O[C@@H]1[C@@H](OP(=O)(O)O)[C@H](OP(=O)(O)OP(=O)(O)O)[C@@H](OP(=O)(O)O)[C@H](OP(=O)(O)OP(=O)(O)O)[C@@H]1OP(=O)(O)O [InsP8, bis-diphosphoinositol tetrakisphosphate] | fold lower affinity for PBD1 than InsP6 and 5-InsP7 [3]: 6–7 fold |

| Molecule | IC50 [2] [µM] | IC50 [3] [µM] | IC50 [4] [µM] | further results |
| --- | --- | --- | --- | --- |
| O=P(O)(O)O[C@H]1[C@H](OP(=O)(O)O)[C@@H](OP(=O)(O)O)[C@H](OP(=O)(O)O)[C@@H](OP(=O)(O)O)[C@H]1OP(=O)(O)O [InsP6] | 14 | 7 | 6 | – |
